pIC50: −log10 of the molar value.
What was measured:
Staphylococcus aureus [1] = test: Antibacterial activity against Staphylococcus aureus ATCC 29213 by modified CLSI/NCCLS method; type: functional, organism-based
BT-549 = test: Cytotoxicity against human BT549 cells after 48 hrs by neutral red assay; type: functional, cell-based; conditions: for pIC50: Homo sapiens, BT-549, 48 h, read-out: IC50; for IC50: bt-549
How it was run: (§1)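 Cells seeded at 25,000 per well and incubated 24 h, then exposed to samples for 48 h. Viable cells were counted by neutral red, with DMSO as vehicle control. IC50 or TC50 values were derived from logarithmic plots of growth inhibition versus concentration.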

[2] = Toxicity against african green monkey Vero cells; type: cell-based; conditions: chlorocebus sabaeus; how it was run: as §1
[3] = Toxicity against pig LLC-PK11 cells after 48 hrs by neutral red assay; type: cell-based, Sus scrofa; conditions: for CC50 at 48 h: LLC-PK11 cells, read-out: TC50; for TC50: llc-pk11, 48 h; how it was run: as §1
[4] = Selectivity index, ratio of TC50 for african green monkey (Cercopithecus aethiops) Vero cells to IC50 for Plasmodium falciparum W2; type: toxicity, cell-based
Staphylococcus aureus [5] = test: Antibacterial activity against methicillin-resistant Staphylococcus aureus ATCC 43300 by modified CLSI/NCCLS method; type: functional, organism-based
[6] = Selectivity index, ratio of TC50 for african green monkey (Cercopithecus aethiops) Vero cells to IC50 for Plasmodium falciparum D6; type: toxicity, cell-based
Plasmodium falciparum [7] = test: Antiplasmodial activity against Plasmodium falciparum D6 infected in RBCs by parasitic LDH release assay; type: functional, organism-based
How it was run: (§2)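 Infected erythrocytes at 2% parasitemia and 2% hematocrit, in RPMI 1640 with 10% human serum and amikacin 60 μg/mL, were exposed to serial dilutions under N2/O2/CO2 (90:5:5) at 37°C for 72 h. LDH was read with Malstat reagent (30 min), then NBT/PES in the dark (60 min), stopped with 5% acetic acid, at 650 nm. IC50 came from percent growth dose-response curves.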

SK-MEL = test: Cytotoxicity against human SK-MEL cells after 48 hrs by neutral red assay; type: functional, cell-based; conditions: for pIC50: Homo sapiens, SK-MEL, 48 h, read-out: IC50; for IC50: sk-mel; how it was run: as §1
Pichia kudriavzevii = test: Antifungal activity against Candida krusei ATCC 6258 by modified CLSI/NCCLS method; type: functional, organism-based; conditions: for pIC50: Pichia kudriavzevii, ATCC 6258, read-out: IC50
Pseudomonas aeruginosa = test: Antibacterial activity against Pseudomonas aeruginosa ATCC 27853 by modified CLSI/NCCLS method; type: functional, organism-based
SK-OV-3 = test: Cytotoxicity against human SKOV3 cells after 48 hrs by neutral red assay; type: functional, cell-based; conditions: sk-ov-3; how it was run: as §1
Plasmodium falciparum [8] = test: Antiplasmodial activity against Plasmodium falciparum W2 infected in RBCs by parasitic LDH release assay; type: functional, organism-based; how it was run: as §2
Escherichia coli = test: Antibacterial activity against Escherichia coli ATCC 35218 by modified CLSI/NCCLS method; type: functional, organism-based; conditions: for pIC50: Escherichia coli, ATCC 35218, read-out: IC50
[9] = test system: Mycobacterium intracellulare; test: Antibacterial activity against Mycobacterium intracellular ATCC 23068 by Franzblau method; type: functional, organism-based; conditions: for pIC50: Mycobacterium intracellulare, ATCC 23068, read-out: IC50
Leishmania donovani = test: Antileishmanial activity against Leishmania donovani promastigotes after 48 hrs by alamar blue assay; type: functional, organism-based; conditions: Leishmania donovani, 48 h; for pIC50: read-out: IC50
[10] = (§3) Toxicity against african green monkey Vero cells after 48 hrs by neutral red assay; type: cell-based; conditions: chlorocebus sabaeus, Vero cells; read-out: TC50; how it was run: as §1
Aspergillus fumigatus = test: Antifungal activity against Aspergillus fumigatus ATCC 90906 by modified CLSI/NCCLS method; type: functional, organism-based; conditions: for pIC50: Aspergillus fumigatus, ATCC 90906, read-out: IC50
Candida albicans = test: Antifungal activity against Candida albicans ATCC 90028 by modified CLSI/NCCLS method; type: functional, organism-based; conditions: for pIC50: Candida albicans, ATCC 90028, read-out: IC50
Cryptococcus neoformans = test: Antifungal activity against Cryptococcus neoformans ATCC 90113 by modified CLSI/NCCLS method; type: functional, organism-based
Nakaseomyces glabratus = test: Antifungal activity against Candida glabrata ATCC 90030 by modified CLSI/NCCLS method; type: functional, organism-based; conditions: for pIC50: Nakaseomyces glabratus, ATCC 90030, read-out: IC50
KB = test: Cytotoxicity against human KB cells after 48 hrs by neutral red assay; type: functional, cell-based; conditions: for pIC50: Homo sapiens, KB, 48 h, read-out: IC50; for IC50: kb; how it was run: as §1
Vero = test: as §3; type: cell-based; conditions: chlorocebus sabaeus, vero, 48 h; how it was run: as §1

SMILES | pIC50 (BT-549) | CC50 [2] | CC50 at 48 h [3] | selectivity ratio [4] | selectivity ratio [6] | pIC50 (Plasmodium falciparum [7]) | pIC50 (SK-MEL) | IC50 (Pseudomonas aeruginosa) | IC50 (SK-OV-3) | pIC50 (Plasmodium falciparum [8]) | pIC50 (Escherichia coli) | IC90 (Leishmania donovani) | pIC50 (Leishmania donovani) | CC50 at 48 h [10] | pIC50 (Aspergillus fumigatus) | pIC50 (Candida albicans) | pIC50 (Cryptococcus neoformans) | pIC50 (KB) | IC50 (Staphylococcus aureus [5]) | IC50 [9] | also measured
C[C@H]1[C@@H](OCC[C@H](O)CO[C@H]2O[C@@H]3O[C@@]4(C)CC[C@H]5[C@H](C)CC[C@@H]([C@H]2C)[C@@]35OO4)O[C@@H]2O[C@@]3(C)CC[C@H]4[C@H](C)CC[C@@H]1[C@@]24OO3 | 7.10 | > 7.45 µM | 100 nM | > 164 | > 170 | 7.36 | 6.62 | Not Active | Not Active | 7.34 | 4.87 | 9.4 µM | 5.60 | > 1570 nM | 5.28 | 4.99 | 5.80 | 6.80 |  |  | pIC50 (Staphylococcus aureus [1]; Staphylococcus aureus, ATCC 29213, read-out: IC50): 4.78; pIC50 (Staphylococcus aureus [5]; Staphylococcus aureus, ATCC 43300, read-out: IC50): < 4.50; pIC50 (Pichia kudriavzevii): < 4.50; pIC50 [9]: < 4.50; pIC50 (Nakaseomyces glabratus): < 4.50
C[C@H]1[C@@H](OCC(=O)CO)O[C@@H]2O[C@@]3(C)CC[C@H]4[C@H](C)CC[C@@H]1[C@@]24OO3 |  | > 13.3 µM | 20800 nM | > 1900 | > 1700 | 8.10 |  | Not Active | Not Active | 8.15 |  | 112 µM | 4.59 |  |  | < 4.25 | 5.19 |  | Not Active | Not Active | IC50 (Staphylococcus aureus [1]): Not Active; IC50 (BT-549): Not Active; IC50 (SK-MEL): Not Active; pIC50 (Pichia kudriavzevii): < 4.25; IC50 (Escherichia coli): Not Active; TC50 (Vero): Not Active; IC50 (Aspergillus fumigatus): Not Active; IC50 (Nakaseomyces glabratus): Not Active; IC50 (KB): Not Active
C[C@H]1[C@@H](Oc2cccc(N[C@@H]3[C@H](C)O[C@@H]4O[C@@]5(C)CC[C@H]6[C@H](C)CC[C@@H]3[C@@]46OO5)c2)O[C@@H]2O[C@@]3(C)CC[C@H]4[C@H](C)CC[C@@H]1[C@@]24OO3 |  | > 7.41 µM |  | > 1250 | > 1290 | 8.24 |  | Not Active | Not Active | 8.23 | 5.07 | 62.3 µM | 4.60 |  |  |  | 6.80 |  | Not Active | Not Active | IC50 (BT-549): Not Active; TC50 [3]: Not Active; IC50 (SK-MEL): Not Active; TC50 (Vero): Not Active; IC50 (Aspergillus fumigatus): Not Active; IC50 (Candida albicans): Not Active; IC50 (KB): Not Active
C[C@H]1[C@@H](OC[C@@H]2O[C@@H]2CO[C@H]2O[C@@H]3O[C@@]4(C)CC[C@H]5[C@H](C)CC[C@@H]([C@H]2C)[C@@]35OO4)O[C@@H]2O[C@@]3(C)CC[C@H]4[C@H](C)CC[C@@H]1[C@@]24OO3 (relative stereo) | 6.52 | > 7.47 µM | 680 nM | > 159 | > 164 | 7.34 | 6.66 |  | Not Active | 7.33 |  | 47.1 µM | 5.41 | > 1570 nM | < 4.50 | < 4.50 | 4.50 | 6.33 | Not Active | Not Active | IC50 (Staphylococcus aureus [1]): Not Active; IC50 (Pichia kudriavzevii): Not Active; pIC50 (Pseudomonas aeruginosa; Pseudomonas aeruginosa, ATCC 27853, read-out: IC50): < 4.50; IC50 (Escherichia coli): Not Active; pIC50 (Nakaseomyces glabratus): < 4.50
C[C@H]1[C@@H](OCC[C@@H](CO[C@H]2O[C@@H]3O[C@@]4(C)CC[C@H]5[C@H](C)CC[C@@H]([C@H]2C)[C@@]35OO4)O[C@H]2O[C@@H]3O[C@@]4(C)CC[C@H]5[C@H](C)CC[C@@H]([C@H]2C)[C@@]35OO4)O[C@@H]2O[C@@]3(C)CC[C@H]4[C@H](C)CC[C@@H]1[C@@]24OO3 | 7.22 | 5.25 µM | 70 nM | 22 | 18 | 6.53 | 6.62 | Not Active | Not Active | 6.61 |  | 44.2 µM | 5.30 | > 1100 nM |  |  | 4.78 | 6.96 | Not Active |  | IC50 (Staphylococcus aureus [1]): Not Active; IC50 (Pichia kudriavzevii): Not Active; IC50 (Escherichia coli): Not Active; pIC50 [9]: < 4.66; IC50 (Aspergillus fumigatus): Not Active; IC50 (Candida albicans): Not Active; IC50 (Nakaseomyces glabratus): Not Active
C[C@H]1[C@@H](OC[C@@H](O)[C@@H](O)CO[C@H]2O[C@@H]3O[C@@]4(C)CC[C@H]5[C@H](C)CC[C@@H]([C@H]2C)[C@@]35OO4)O[C@@H]2O[C@@]3(C)CC[C@H]4[C@H](C)CC[C@@H]1[C@@]24OO3 (relative stereo) |  | > 7.26 µM |  | > 1400 | > 1080 | 8.17 |  | Not Active | Not Active | 8.28 | 4.82 | 22.9 µM |  |  | 4.52 | 5.21 | 5.91 |  | Not Active | Not Active | IC50 (BT-549): Not Active; TC50 [3]: Not Active; IC50 (SK-MEL): Not Active; TC50 (Vero): Not Active; IC50 (KB): Not Active
